What was measured:
Assay type in all cases: in vivo, postmenopausal Japanese women
[1] = Pharmacokinetics: plasma teriparatide acetate concentration
Summary of the method: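 Plasma was sampled before and at 15, 30, 45, 60, 90, 120, 180, 240, 360 and 720 min after one s.c. injection at 0800 h in postmenopausal women. Drug was assayed with a rat PTH IRMA kit (range 10 to 1,000 pg/mL). Cmax, AUClast, AUCinf, Tmax and T1/2 were derived for active-dose recipients only. Concentrations are given as mean ± SD.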

intact PTH = experiment: Serum intact PTH; conditions: n = 10
Summary of the method: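 Intact PTH in serum was measured by electrochemiluminescence immunoassay. Postmenopausal women aged 60–79 y were randomised double-blind to placebo or a single s.c. dose, given at 0800 h straight after baseline sampling. Blood was drawn at 15, 30, 45, 60, 90, 120, 180, 240, 360 and 720 min, then mornings of days 2, 4, 6, 8, 11, 13 and 15. Baseline median and follow-up distribution were reported.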

[2] = system: 1,25-Dihydroxy vitamin D (1,25(OH)2D); experiment: Serum 1,25; conditions: n = 10
Summary of the method: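 Serum 1,25(OH)2D was measured by radio receptor assay (inter-assay CV 11.3–13.2 %), with each participant's samples in a single batch. Women aged 60–79 y received one s.c. injection or placebo at 0800 h after baseline blood, in a double-blind randomised design. Sampling ran from 15–720 min and on mornings of days 2, 4, 6, 8, 11, 13 and 15. Median baseline and follow-up distribution were tabulated.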

osteocalcin = experiment: Bone formation marker serum osteocalcin; conditions: n = 10
Summary of the method: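 Women aged 60–79 y were randomised double-blind to placebo or one s.c. injection at 0800 h, given after baseline blood. Serum was sampled 15–720 min post-dose, then each morning on days 2, 4, 6, 8, 11, 13 and 15. Osteocalcin was measured by BGP-IRMA (inter-assay CV 4.7–7.6 %), in a single batch per participant. Values were summarised as baseline median and follow-up distribution.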

P1NP = experiment: Bone formation marker serum P1NP; conditions: n = 10
Summary of the method: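 Randomised, double-blind, placebo-controlled trial in women aged 60–79 y. A single s.c. dose was given at 0800 h after baseline sampling. Serum was drawn 15–720 min post-dose and on mornings of days 2, 4, 6, 8, 11, 13 and 15. P1NP was measured by radioimmunoassay (inter-assay CV 2.7–5.0 %), with each subject's samples in one batch. Median baseline and follow-up distribution were reported.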

[3] = system: Serum cross-linked N-telopeptide of type I collagen (NTX); experiment: Bone resorption marker serum NTX; conditions: n = 10
Summary of the method: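 Serum NTX was measured by ELISA (inter-assay CV 6.9–11.1 %), with all of a participant's samples run together. The trial was a placebo-controlled, double-blind, single-centre study in postmenopausal women aged 60–79 y, each given one s.c. injection after 0800 h baseline sampling. Blood was taken at 15–720 min and on mornings of days 2–15. Baseline median and follow-up distribution were tabulated.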

[4] = system: urinary cross-linked C-telopeptide of type I collagen (CTX); experiment: Bone resorption marker urinary CTX; conditions: n = 10
Summary of the method: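 Urine was collected at baseline (0800 h), at 120, 240, 360 and 720 min after a single s.c. injection, and on mornings of days 2, 4, 6, 8, 11, 13 and 15. Subjects were postmenopausal women aged 60–79 y in a randomised, double-blind, placebo-controlled design. CTX was measured by ELISA (inter-assay CV 2.4–9.0 %), with each participant's samples in one batch. Median and distribution were summarised.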

[5] = Safety: adverse events after injection
Summary of the method: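 Adverse events were recorded after a single s.c. injection of drug or identical-looking placebo in a randomised, double-blind study of postmenopausal women aged 60–79 y, with 10 per group. Events and abnormal laboratory changes were coded by MedDRA/J version 9.0 by system organ class and preferred term, and classified as adverse drug reactions where applicable. Follow-up lasted until day 15.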

[6] = 4 to 15 days, 28.2 μg single s.c.
[7] = 4 to 15 days, 56.5 μg single s.c.

Tmax ([1]; female, human, sc): 1 h
AUC(0-inf) ([1]; female, human, sc, 28.2 ug): 0.468 ng·h/mL
AUC(0-inf) ([1]; female, human, sc, 56.5 ug): 0.879 ng·h/mL
AUC(0-t) ([1]; female, human, sc, 56.5 ug): 0.832 ng·h/mL
time after injection at which teriparatide concentration disappeared ([1]; single s.c. injection 28.2 or 56.5 μg): 6 h
Compound: CC[C@H](C)[C@H](NC(=O)[C@H](CCC(=O)O)NC(=O)[C@H](CO)NC(=O)[C@@H](NC(=O)[C@@H](N)CO)C(C)C)C(=O)N[C@@H](CCC(N)=O)C(=O)N[C@@H](CC(C)C)C(=O)N[C@@H](CCSC)C(=O)N[C@@H](Cc1cnc[nH]1)C(=O)N[C@@H](CC(N)=O)C(=O)N[C@@H](CC(C)C)C(=O)NCC(=O)N[C@@H](CCCCN)C(=O)N[C@@H](Cc1cnc[nH]1)C(=O)N[C@@H](CC(C)C)C(=O)N[C@@H](CC(N)=O)C(=O)N[C@@H](CO)C(=O)N[C@@H](CCSC)C(=O)N[C@@H](CCC(=O)O)C(=O)N[C@@H](CCCN=C(N)N)C(=O)N[C@H](C(=O)N[C@@H](CCC(=O)O)C(=O)N[C@@H](Cc1c[nH]c2ccccc12)C(=O)N[C@@H](CC(C)C)C(=O)N[C@@H](CCCN=C(N)N)C(=O)N[C@@H](CCCCN)C(=O)N[C@@H](CCCCN)C(=O)N[C@@H](CC(C)C)C(=O)N[C@@H](CCC(N)=O)C(=O)N[C@@H](CC(=O)O)C(=O)N[C@H](C(=O)N[C@@H](Cc1cnc[nH]1)C(=O)N[C@@H](CC(N)=O)C(=O)N[C@@H](Cc1ccccc1)C(=O)O)C(C)C)C(C)C [teriparatide]
Intact-PTH, Max (intact PTH; 2 to 24 h, 28.2 μg single s.c.): 66.0 pg/mL
Intact-PTH, Median (intact PTH; 2 to 24 h, 28.2 μg single s.c.): 34.5 pg/mL
Intact-PTH, Min (intact PTH; 2 to 24 h, 28.2 μg single s.c.): 17.0 pg/mL
Intact-PTH, Max (intact PTH; 2 to 24 h, 56.5 μg single s.c.): 65.0 pg/mL
Intact-PTH, Median (intact PTH; 2 to 24 h, 56.5 μg single s.c.): 35.0 pg/mL
Intact-PTH, Min (intact PTH; 2 to 24 h, 56.5 μg single s.c.): 18.0 pg/mL
Intact-PTH, Max (intact PTH; [6]): 64.0 pg/mL
Intact-PTH, Median (intact PTH; [6]): 45.5 pg/mL
Intact-PTH, Min (intact PTH; [6]): 25.0 pg/mL
Intact-PTH, Max (intact PTH; [7]): 109.0 pg/mL
Intact-PTH, Median (intact PTH; [7]): 49.0 pg/mL
Intact-PTH, Min (intact PTH; [7]): 26.0 pg/mL
1,25(OH)2D, Max ([2]; 2 to 24 h, 28.2 μg single s.c.): 118.0 pg/mL
1,25(OH)2D, Median ([2]; 2 to 24 h, 28.2 μg single s.c.): 67.5 pg/mL
1,25(OH)2D, Min ([2]; 2 to 24 h, 28.2 μg single s.c.): 37.0 pg/mL
1,25(OH)2D, Max ([2]; 2 to 24 h, 56.5 μg single s.c.): 136.0 pg/mL
1,25(OH)2D, Median ([2]; 2 to 24 h, 56.5 μg single s.c.): 70.5 pg/mL
1,25(OH)2D, Min ([2]; 2 to 24 h, 56.5 μg single s.c.): 33.0 pg/mL
1,25(OH)2D, Max [2, 6]: 99.0 pg/mL
1,25(OH)2D, Median [2, 6]: 56.0 pg/mL
1,25(OH)2D, Min [2, 6]: 21.0 pg/mL
1,25(OH)2D, Max [2, 7]: 94.0 pg/mL
1,25(OH)2D, Median [2, 7]: 54.0 pg/mL
1,25(OH)2D, Min [2, 7]: 18.0 pg/mL
Serum osteocalcin, Max (osteocalcin; 2 to 24 h, 28.2 μg single s.c.): 12.7 ng/mL
Serum osteocalcin, Median (osteocalcin; 2 to 24 h, 28.2 μg single s.c.): 7.6 ng/mL
Serum osteocalcin, Min (osteocalcin; 2 to 24 h, 28.2 μg single s.c.): 4.6 ng/mL
Serum osteocalcin, Max (osteocalcin; 2 to 24 h, 56.5 μg single s.c.): 16.7 ng/mL
Serum osteocalcin, Median (osteocalcin; 2 to 24 h, 56.5 μg single s.c.): 7.4 ng/mL
Serum osteocalcin, Min (osteocalcin; 2 to 24 h, 56.5 μg single s.c.): 3.2 ng/mL
Serum osteocalcin, Max (osteocalcin; [6]): 12.2 ng/mL
Serum osteocalcin, Median (osteocalcin; [6]): 8.1 ng/mL
Serum osteocalcin, Min (osteocalcin; [6]): 4.6 ng/mL
Serum osteocalcin, Max (osteocalcin; [7]): 17.9 ng/mL
Serum osteocalcin, Median (osteocalcin; [7]): 7.9 ng/mL
Serum osteocalcin, Min (osteocalcin; [7]): 4.3 ng/mL
Serum P1NP, Max (P1NP; 2 to 24 h, 28.2 μg single s.c.): 77.4 ng/mL
Serum P1NP, Median (P1NP; 2 to 24 h, 28.2 μg single s.c.): 47.4 ng/mL
Serum P1NP, Min (P1NP; 2 to 24 h, 28.2 μg single s.c.): 28.0 ng/mL
Serum P1NP, Max (P1NP; 2 to 24 h, 56.5 μg single s.c.): 101.0 ng/mL
Serum P1NP, Median (P1NP; 2 to 24 h, 56.5 μg single s.c.): 49.1 ng/mL
Serum P1NP, Min (P1NP; 2 to 24 h, 56.5 μg single s.c.): 13.0 ng/mL
Serum P1NP, Max (P1NP; [6]): 80.2 ng/mL
Serum P1NP, Median (P1NP; [6]): 53.5 ng/mL
Serum P1NP, Min (P1NP; [6]): 30.7 ng/mL
Serum P1NP, Max (P1NP; [7]): 118.0 ng/mL
Serum P1NP, Median (P1NP; [7]): 56.9 ng/mL
Serum P1NP, Min (P1NP; [7]): 18.3 ng/mL
Serum NTX, Max ([3]; 2 to 24 h, 28.2 μg single s.c.): 21.7 nM BCE/L
Serum NTX, Median ([3]; 2 to 24 h, 28.2 μg single s.c.): 14.2 nM BCE/L
Serum NTX, Min ([3]; 2 to 24 h, 28.2 μg single s.c.): 9.2 nM BCE/L
Serum NTX, Max ([3]; 2 to 24 h, 56.5 μg single s.c.): 27.7 nM BCE/L
Serum NTX, Median ([3]; 2 to 24 h, 56.5 μg single s.c.): 13.8 nM BCE/L
Serum NTX, Min ([3]; 2 to 24 h, 56.5 μg single s.c.): 7.2 nM BCE/L
Serum NTX, Max [3, 6]: 20.4 nM BCE/L
Serum NTX, Median [3, 6]: 13.2 nM BCE/L
Serum NTX, Min [3, 6]: 7.2 nM BCE/L
Serum NTX, Max [3, 7]: 20.6 nM BCE/L
Serum NTX, Median [3, 7]: 10.7 nM BCE/L
Serum NTX, Min [3, 7]: 7.5 nM BCE/L
Urinary CTX, Max ([4]; 2 to 24 h, 28.2 μg single s.c.): 958.0 µg/mmol
Urinary CTX, Median ([4]; 2 to 24 h, 28.2 μg single s.c.): 402.5 µg/mmol
Urinary CTX, Min ([4]; 2 to 24 h, 28.2 μg single s.c.): 192.0 µg/mmol
Urinary CTX, Max ([4]; 2 to 24 h, 56.5 μg single s.c.): 1190.0 µg/mmol
Urinary CTX, Median ([4]; 2 to 24 h, 56.5 μg single s.c.): 508.5 µg/mmol
Urinary CTX, Min ([4]; 2 to 24 h, 56.5 μg single s.c.): 238.0 µg/mmol
Urinary CTX, Max [4, 6]: 655.0 µg/mmol
Urinary CTX, Median [4, 6]: 351.0 µg/mmol
Urinary CTX, Min [4, 6]: 106.0 µg/mmol
Urinary CTX, Max [4, 7]: 972.0 µg/mmol
Urinary CTX, Median [4, 7]: 351.0 µg/mmol
Urinary CTX, Min [4, 7]: 142.0 µg/mmol
Any adverse event ([5]; 28.2 μg single s.c., n = 10): 10 (100) n (%)
Decreased appetite ([5]; 28.2 μg single s.c., n = 10): 1 (10) n (%)
Decreased blood pressure ([5]; 28.2 μg single s.c., n = 10): 1 (10) n (%)
Erythema ([5]; 28.2 μg single s.c., n = 10): 1 (10) n (%)
Muscle spasms ([5]; 28.2 μg single s.c., n = 10): 1 (10) n (%)
Palpitations ([5]; 28.2 μg single s.c., n = 10): 1 (10) n (%)
Positional vertigo ([5]; 28.2 μg single s.c., n = 10): 1 (10) n (%)
Rhinorrhea ([5]; 28.2 μg single s.c., n = 10): 1 (10) n (%)
Somnolence ([5]; 28.2 μg single s.c., n = 10): 1 (10) n (%)
Vomiting ([5]; 28.2 μg single s.c., n = 10): 1 (10) n (%)
Any adverse event ([5]; 56.5 μg single s.c., n = 10): 10 (100) n (%)
Conjunctival hyperemia ([5]; 56.5 μg single s.c., n = 10): 1 (10) n (%)
Decreased appetite ([5]; 56.5 μg single s.c., n = 10): 1 (10) n (%)
Eye pain ([5]; 56.5 μg single s.c., n = 10): 1 (10) n (%)
Headache ([5]; 56.5 μg single s.c., n = 10): 3 (30) n (%)
Hot flashes ([5]; 56.5 μg single s.c., n = 10): 1 (10) n (%)
Nasopharyngitis ([5]; 56.5 μg single s.c., n = 10): 1 (10) n (%)
Nausea ([5]; 56.5 μg single s.c., n = 10): 1 (10) n (%)
Pharynx discomfort ([5]; 56.5 μg single s.c., n = 10): 1 (10) n (%)
Rhinorrhea ([5]; 56.5 μg single s.c., n = 10): 1 (10) n (%)
Somnolence ([5]; 56.5 μg single s.c., n = 10): 5 (50) n (%)
Vomiting ([5]; 56.5 μg single s.c., n = 10): 1 (10) n (%)
severity and outcome of ADRs ([5]; 28.2 and 56.5 μg groups, most ADRs): mild and resolved without intervention
changes in laboratory values before or after administration ([5]; throughout the study duration): no significant changes
